Experimental data as given in ChEMBL document CHEMBL1275524, “Activities of antifungal agents against yeasts and filamentous fungi: assessment according to the methodology of the European Committee on Antimicrobial Susceptibility Testing” (2008).
Converted amounts (≈) assume the structure as drawn.

Experiments:
[1] = tested on: Clavispora lusitaniae; assay: Antifungal activity against Candida lusitaniae; format: functional
Outline: (§1)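 Broth microdilution in flat-bottom plates in RPMI 1640 with 2% glucose; inoculum 0.5 × 105 to 2.5 × 10^5 CFU/ml. MICs were read spectrophotometrically at 24 h. AMB endpoint: ≥90% growth reduction vs drug-free control well. Azole and CPF endpoint: 50% reduction in optical density. MFC was taken as the lowest concentration giving 99% killing.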

[2] = tested on: Cryptococcus gattii; assay: Antifungal activity against Cryptococcus neoformans var. gattii by EUCAST method; format: functional, Cryptococcus bacillisporus
Outline: (§2)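 EUCAST yeast microdilution, modified for nonfermentative yeasts: plates were sealed and agitated at 350 rpm and 30°C for 48 h.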

[3] = tested on: Fusarium oxysporum; assay: Antifungal activity against Fusarium oxysporum by EUCAST method; format: functional; conditions: read-out: MEC
[4] = tested on: Mucor; assay: Antifungal activity against Mucor species by EUCAST method; format: functional; conditions: read-out: MEC
[5] = tested on: Cryptococcus gattii; assay: Antifungal activity against Cryptococcus neoformans var. gattii; format: functional, Cryptococcus bacillisporus; outline: as §2
[6] = tested on: Mucor hiemalis; assay: Antifungal activity against Mucor hiemalis; format: functional
[7] = tested on: Aspergillus terreus; assay: Antifungal activity against Aspergillus terreus by EUCAST method; format: functional
[8] = tested on: Aspergillus fumigatus; assay: Antifungal activity against Aspergillus fumigatus by EUCAST method; format: functional
[9] = tested on: Geotrichum candidum; assay: Antifungal activity against Geotrichum candidum by EUCAST method; format: functional
[10] = tested on: Mucor; assay: Antifungal activity against Mucor species; format: functional
[11] = tested on: Rhizopus; assay: Antifungal activity against Rhizopus species; format: functional
Outline: (§3)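 Broth microdilution following the EUCAST reference procedure for spore-forming moulds, in flat-bottom plates with RPMI 1640 plus 2% glucose. Inoculum was 2 × 10^5 to 5 × 10^5 CFU/ml. MICs were read visually at 24 and 48 h as 100% growth reduction versus a drug-free control for polyenes and azoles. MEC was used for caspofungin. Tests were run in duplicate and repeated twice.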

[12] = tested on: Fusarium oxysporum; assay: Antifungal activity against Fusarium oxysporum; format: functional
[13] = tested on: Curvularia lunata; assay: Antifungal activity against Curvularia lunata by EUCAST method; format: functional; conditions: read-out: MEC
Outline: (§4)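 Dematiaceous fungi were tested by the EUCAST spore-forming mold reference procedure: flat-bottom microdilution plates, RPMI 1640 plus 2% glucose, inoculum 2 × 105 to 5 × 10^5 CFU/ml. Endpoints were read visually at 24 and 48 h. Polyenes and azoles: 100% growth reduction vs drug-free control. CPF: minimum effective concentration. Run in duplicate and repeated twice.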

[14] = tested on: Absidia; assay: Antifungal activity against Absidia species; format: functional
[15] = tested on: Fusarium solani; assay: Antifungal activity against Fusarium solani; format: functional
[16] = tested on: Sporothrix schenckii; assay: Antifungal activity against Sporothrix schenckii; format: functional; outline: as §3
[17] = tested on: Curvularia australiensis; assay: Antifungal activity against Bipolaris australiensis by EUCAST method; format: functional; conditions: read-out: MEC; outline: as §4
[18] = Antifungal activity against Cryptococcus neoformans var. neoformans; format: functional; conditions: Cryptococcus deneoformans; outline: as §2
[19] = tested on: Candida albicans; assay: Antifungal activity against Candida albicans; format: functional; outline: as §1
[20] = Antifungal activity against Rhinocladiella aquaspersa by EUCAST method; format: functional; outline: as §4
[21] = tested on: Penicillium sp.; assay: Antifungal activity against Penicillium species by EUCAST method; format: functional; conditions: read-out: MEC
[22] = tested on: Nakaseomyces glabratus; assay: Antifungal activity against Candida glabrata by EUCAST method; format: functional; outline: as §1
[23] = tested on: Curvularia australiensis; assay: Antifungal activity against Bipolaris australiensis; format: functional; outline: as §4
[24] = tested on: Aspergillus terreus; assay: Antifungal activity against Aspergillus terreus; format: functional
[25] = tested on: Rhizomucor; assay: Antifungal activity against Rhizomucor species by EUCAST method; format: functional; conditions: read-out: MEC; outline: as §3
[26] = tested on: Lomentospora prolificans; assay: Antifungal activity against Scedosporium prolificans by EUCAST method; format: functional; conditions: read-out: MEC; outline: as §3
[27] = tested on: Scedosporium apiospermum; assay: Antifungal activity against Scedosporium apiospermum; format: functional; outline: as §3
[28] = tested on: Candida parapsilosis; assay: Antifungal activity against Candida parapsilosis by EUCAST method; format: functional; conditions: Lodderomyces parapsilosis; outline: as §1
[29] = tested on: Talaromyces marneffei; assay: Antifungal activity against Penicillium marneffei; format: functional
[30] = tested on: Penicillium sp.; assay: Antifungal activity against Penicillium species; format: functional
[31] = tested on: Aspergillus fumigatus; assay: Antifungal activity against Aspergillus fumigatus; format: functional
[32] = tested on: Candida albicans; assay: Antifungal activity against Candida albicans by EUCAST method; format: functional; outline: as §1
[33] = tested on: Trichosporon inkin; assay: Antifungal activity against Trichosporon inkin by EUCAST method; format: functional
Outline: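 Nonfermentative yeasts were tested by the EUCAST microdilution recommendations with one change: plates were sealed and agitated at 350 rpm and 30°C for 48 h.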

[34] = tested on: Meyerozyma guilliermondii; assay: Antifungal activity against Candida guilliermondii by EUCAST method; format: functional; outline: as §1
[35] = tested on: Pichia kudriavzevii; assay: Antifungal activity against Candida krusei by EUCAST method; format: functional; outline: as §1
[36] = tested on: Saccharomyces cerevisiae; assay: Antifungal activity against Saccharomyces cerevisiae by EUCAST method; format: functional
Outline: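 EUCAST broth microdilution for yeasts in flat-bottom plates, RPMI 1640 with 2% glucose, inoculum 0.5 × 105 to 2.5 × 10^5 CFU/ml. […] MFC is the lowest concentration giving 99% killing.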

## CC[C@H](C)C[C@H](C)CCCCCCCCC(=O)N[C@H]1C[C@@H](O)[C@@H](NCCN)NC(=O)[C@@H]2[C@@H](O)CCN2C(=O)[C@H]([C@H](O)CCN)NC(=O)[C@H]([C@H](O)[C@@H](O)c2ccc(O)cc2)NC(=O)[C@@H]2C[C@@H](O)CN2C(=O)[C@H]([C@@H](C)O)NC1=O [CASPOFUNGIN]
[1]
  MFC: 4 µg/mL (≈ 3.66 µM)
[2]
  MIC: 5.33 µg/mL (≈ 4.88 µM)
[3]
  minimal effective concentration: > 8 µg/mL
[4]
  minimal effective concentration: > 8 µg/mL
[5]
  MFC: > 8 µg/mL
[6]
  MFC: > 8 µg/mL
[7]
  MIC: 0.19 µg/mL (≈ 0.174 µM)
[7]; read-out: MEC
  minimal effective concentration: 0.125 µg/mL
[8]
  MIC: 0.45 µg/mL (≈ 0.412 µM)
[8]; read-out: MEC
  minimal effective concentration: 0.25 µg/mL
[9]
  MIC: 3 µg/mL (≈ 2.74 µM)
[10]
  MFC: > 8 µg/mL
[11]
  MFC: > 8 µg/mL
[12]
  MFC: > 8 µg/mL
[13]
  minimal effective concentration: > 8 µg/mL
[14]
  MFC: > 8 µg/mL
[15]
  MFC: > 8 µg/mL
[16]
  MFC: > 8 µg/mL
[17]
  minimal effective concentration: > 8 µg/mL
[18]
  MFC: > 8 µg/mL
[19]
  MFC: 0.15 µg/mL (≈ 0.137 µM)
[20]
  MEC: > 8 µg/mL
[21]
  minimal effective concentration: > 8 µg/mL
[22]
  MIC: 0.32 µg/mL (≈ 0.293 µM)
[23]
  MFC: > 8 µg/mL
[24]
  MFC: > 8 µg/mL
[25]
  minimal effective concentration: > 8 µg/mL
[26]
  minimal effective concentration: > 8 µg/mL
[27]
  MFC: > 8 µg/mL
[28]
  MIC: 0.82 µg/mL (≈ 0.75 µM)
[29]
  MFC: > 8 µg/mL
[30]
  MFC: > 8 µg/mL
[31]
  MFC: > 8 µg/mL
[32]
  MIC: 0.14 µg/mL (≈ 0.128 µM)
[33]
  MIC: 5.33 µg/mL (≈ 4.88 µM)
[34]
  MIC: 0.68 µg/mL (≈ 0.622 µM)
[35]
  MIC: 0.58 µg/mL (≈ 0.53 µM)
[36]
  MIC: 1.3 µg/mL (≈ 1.19 µM)
